We go through 1 molecule from ChEMBL document CHEMBL1122647 (J Med Chem, 1984).

In one test the test system is L1210. The test is described as follows: Compound was evaluated for its cytotoxicity against the L1210 murine leukemia cell culture. Type of test: functional. The following applies: Mus musculus, read-out: ID50 (the source's name).
Test [1] has as its system Mus musculus. The experiment in a line: In vivo antitumor activity was evaluated against L1210 leukemia implanted mice by measuring percent increase in life span after intraperitoneal administration of compound at 12 mg/kg. The class given is functional. The method, boiled down:
(§1)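 Male B6D2F1J mice, five per group, were implanted ip with 10^5 L1210 cells on day 0. Treatment began on day 1. Drug was given ip in sterile water, twice daily on days 1-4 and 7-10, and as a single double-dose injection on days 5 and 6. Survival was recorded in days (range, and median treated/control), with % ILS derived from it. Body-weight change at 7 days was also recorded.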

The test system of test [2] is Mus musculus. The test is described as follows: In vivo antitumor activity was evaluated against L1210 leukemia implanted mice by measuring percent increase in life span after intraperitoneal administration of compound at 16 mg/kg. Type of test: functional. The method, boiled down:
as §1

Test [3] has as its system Mus musculus. The experiment in a line: In vivo antitumor activity was evaluated against L1210 leukemia implanted mice by measuring percent increase in life span after intraperitoneal administration of compound at 8 mg/kg. The class given is functional. The method, boiled down:
as §1

In test [4] the test system is Mus musculus. The experiment in a line: In vivo antitumor activity was evaluated against L1210 leukemia implanted mice by measuring 7-day weight change after intraperitoneal administration of compound at 12 mg/kg. The class given is functional. The method, boiled down: (§2)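 Groups of five male B6D2F1J mice were inoculated ip with 10^5 L1210 cells on day 0. Starting day 1, drug in sterile water was given ip bid on days 1-4 and 7-10, with a single double-dose injection on days 5 and 6. Percent body-weight change was recorded at day 7, along with survival range, median T/C and ILS.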

Test [5] concerns Mus musculus. The experiment in a line: In vivo antitumor activity was evaluated against L1210 leukemia implanted mice by measuring T/C median after intraperitoneal administration of compound at 16 mg/kg; T/C median=15/8. Type of test: functional. The method, boiled down:
as §1

Test [6] deals with Mus musculus. The experiment in a line: In vivo antitumor activity was evaluated against L1210 leukemia implanted mice by measuring T/C median after intraperitoneal administration of compound at 8 mg/kg; T/C median=13/8. Type of test: functional. The method, boiled down: as §1
The test system of test [7] is Mus musculus. The experiment in a line: In vivo antitumor activity was evaluated against L1210 leukemia implanted mice by measuring number of survival days after intraperitoneal administration of compound at 16 mg/kg; at a range of 15-17. Type of test: functional. The method, boiled down: as §1
The subject of test [8] is Mus musculus. The test is described as follows: In vivo antitumor activity was evaluated against L1210 leukemia implanted mice by measuring number of survival days after intraperitoneal administration of compound at 8 mg/kg; at a range of 12-15. The class given is functional. The method, boiled down:
as §1

In test [9] the test system is Mus musculus. The test is described as follows: In vivo antitumor activity was evaluated against L1210 leukemia implanted mice by measuring T/C median after intraperitoneal administration of compound at 12 mg/kg; T/C median=13/8. Type of test: functional. The method, boiled down:
as §1

Test [10] deals with Mus musculus. The test is described as follows: In vivo antitumor activity was evaluated against L1210 leukemia implanted mice by measuring 7-day weight change after intraperitoneal administration of compound at 8 mg/kg. The class given is functional. The method, boiled down: as §2
For test [11], the system named is Mus musculus. The experiment in a line: In vivo antitumor activity was evaluated against L1210 leukemia implanted mice by measuring 7-day weight change after intraperitoneal administration of compound at 16 mg/kg. The class given is functional. The method, boiled down: as §2
Test [12] addresses T1, Dihydrofolate reductase (Mus musculus) (UniProt P00375).
T1 sequence (whole entry): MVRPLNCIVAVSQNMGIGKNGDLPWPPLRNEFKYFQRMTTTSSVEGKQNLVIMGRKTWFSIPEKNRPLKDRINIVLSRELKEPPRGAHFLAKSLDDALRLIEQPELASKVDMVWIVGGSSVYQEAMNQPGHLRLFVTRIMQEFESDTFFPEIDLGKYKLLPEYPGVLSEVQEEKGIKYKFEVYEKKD

Test [13] relates to Mus musculus. The test is described as follows: In vivo antitumor activity was evaluated against L1210 leukemia implanted mice by measuring number of survival days after intraperitoneal administration of compound at 12 mg/kg; at a range of 13-15.

For the molecule `Nc1nc(N)c2nc(CNc3ccc(C(=O)NC(CS(=O)(=O)O)C(=O)O)cc3)cnc2n1` (centres undefined), the IC50 in the test with L1210 came out at 44 nM. Further, the Activity with Mus musculus [1] is given as 62%; in the test on Mus musculus [2], 88%; in the test with Mus musculus [3] it was 62%; with Mus musculus [4], 2%. The Survival days with Mus musculus [5] is listed as 15; in the test on Mus musculus [6] it was 13; with Mus musculus [7], 17; in the test with Mus musculus [8] it was 12; with Mus musculus [9], 13; in the test with Mus musculus [13], 13. The values for the Weight change in the test with Mus musculus [10] and with Mus musculus [11] were 2% and 0%, respectively. The molecule further gave an ID50 in [12] of 65 nM.
